pIC50: −log10 of the molar value. Several values for one entry are separate records, joined by “and”; a condition that tells them apart may be missing. Equal values may be shown once.

These results are taken from ChEMBL document CHEMBL1133748, “Synthesis and cytotoxic and antitumor activity of benzo[b]pyrano[3, 2-h]acridin-7-one analogues of acronycine” (J Med Chem, 2000).

Assay [1] has as its system Mus musculus. Briefly: Optimal therapeutic effect without toxicity in mice inoculated ip with P388 cells on day 0 with 12.5 mg/kg ip of compound on day 1. The class given is functional. Particulars: route intraperitoneal.
Assay [2] has as its system Mus musculus. As to the kind of experiment: Optimal therapeutic effect without toxicity in mice inoculated ip with P388 cells on day 0 with 12.5 mg/kg iv of compound on day 1.
The test system of a further assay is L1210. Briefly: In vitro inhibition of L1210 cell proliferation. It counts as functional, cell-based. The following applies: Mus musculus. Put shortly:
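L1210 murine leukemia cells grown in RPMI 1640 with 10% fetal calf serum, 2 mM glutamine, penicillin/streptomycin, 10 mM HEPES pH 7.4. Exposed 48 h to nine serial drug dilutions in triplicate. Microculture tetrazolium assay read-out. IC50 = concentration halving optical density versus untreated controls; mean of at least 2 separate experiments.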

For assay [3], the system named is Mus musculus. Briefly: Optimal therapeutic effect without toxicity in mice inoculated ip with P388 cells on day 0 with 200 mg/kg ip of compound on day 1. It counts as functional. The following applies: route intraperitoneal.
Assay [4] deals with Mus musculus. As to the kind of experiment: Optimal therapeutic effect without toxicity in mice inoculated ip with C38 cells on day 0 with 3.12 mg/kg iv of compound measured on day 31. It counts as functional, MC-38.
Assay [5] concerns Mus musculus. As to the kind of experiment: Optimal therapeutic effect without toxicity in mice inoculated ip with P388 cells on day 0 with 12.5 mg/kg iv of compound on day 1. It counts as functional.
For assay [6], the system named is Mus musculus. As to the kind of experiment: Optimal therapeutic effect without toxicity in mice inoculated ip with C38 cells on day 0 with 6.25 mg/kg iv of compound measured on day 31. It counts as functional, MC-38.

With `COc1cc2c(c3c1c(=O)c1ccccc1n3C)[C@@H](OC(C)=O)[C@@H](OC(C)=O)C(C)(C)O2` (racemic), the “T/C (survival)” value with Mus musculus [1] is 224%; in the assay on Mus musculus [2], 202%. In addition, the pIC50 (commonly the IC50 on a negative log10 scale, so that one unit is a factor of ten) in the assay with L1210 was 5.47.
For `COc1cc2c(c3c1c(=O)c1ccccc1n3C)C=CC(C)(C)O2` [ACRONINE], the “T/C (survival)” value with Mus musculus [3] is reported as 125%. For the same compound, in the assay on L1210, the pIC50 is 4.70.
In the case of `COc1cc2c(c3c1c(=O)c1cc4ccccc4cc1n3C)[C@H]1OC(=O)OC1C(C)(C)O2` (stereo partly drawn), the “T/C (tumor vol)” value with Mus musculus [4] came to 18%. The results for the “T/C (survival)” value with Mus musculus [1] and in the assay on Mus musculus [5] were 327% and 157%, respectively. In the assay on L1210, this compound had a pIC50 of 7.70.
As for `C=C1Oc2cc(OC)c3c(=O)c4cc5ccccc5cc4n(C)c3c2C1(C)C`, in the assay with L1210, the pIC50 is 4.85.
On the same count and under the same terms, next, `COc1cc2c(c3c1c(=O)c1cc4ccccc4cc1n3C)[C@@H](OC(C)=O)[C@@H](OC(=O)CC(C)C)C(C)(C)O2`: 6.30; `C=C1Oc2cc(O)c3c(O)c4cc5ccccc5cc4nc3c2C1(C)C`: 5.49; `COc1cc2c(c3c1c(=O)c1cc4ccccc4cc1n3C)[C@@H](OC(C)=O)[C@@H](OC(=O)c1ccccc1)C(C)(C)O2`: 6.70.
The same measure, in the same setting: next, `COc1cc2c(c3c1c(=O)c1cc4ccccc4cc1n3C)[C@@H](O)[C@@H](OC(=O)CC(C)C)C(C)(C)O2`: 5.72; `CC1(C)C=Cc2c(cc(O)c3c(O)c4cc5ccccc5cc4nc23)O1`: 4.99.
Turning to `COc1cc2c(c3c1c(=O)c1cc4ccccc4cc1n3C)[C@@H](OC(C)=O)[C@@H](OC(C)=O)C(C)(C)O2`, the “T/C (survival)” value in the assay on Mus musculus [1] (12.5 mg/kg) was 213% and 178%. In addition, in the assay on Mus musculus [6], the “T/C (tumor vol)” value is 4%. In the assay on L1210, the pIC50 was 6.22.
For the compound `COc1cc2c(c3c1c(=O)c1cc4ccccc4cc1n3C)[C@@H](O)[C@@H](OC(=O)c1ccccc1)C(C)(C)O2`, the pIC50 with L1210 was 5.77.
Same read-out and setting: next, `CCC(=O)O[C@@H]1c2c(cc(OC)c3c(=O)c4cc5ccccc5cc4n(C)c23)OC(C)(C)[C@@H]1OC(=O)CC`: 6.05.
Still for that read-out and setting: next, `COc1cc2c(c3c1c(=O)c1cc4ccccc4cc1n3C)[C@@H](OC(=O)CC(C)C)[C@@H](OC(=O)CC(C)C)C(C)(C)O2`: 6.30.
The same measure, in the same setting: next, `COc1c2c(cc3c1c(=O)c1cc4ccccc4cc1n3C)OC(C)(C)C=C2`: 5.31.
`COc1cc2c(c3c1c(=O)c1cc4ccccc4cc1n3C)[C@@H](O)[C@@H](O)C(C)(C)O2` showed a pIC50 with L1210 of 4.39.
On the same count and under the same terms, next, `C=C1Oc2cc3c(c(OC)c2C1(C)C)c(=O)c1cc2ccccc2cc1n3C`: 5.07.
On the same count and under the same terms, for `COc1cc2c(c3c1c(=O)c1cc4ccccc4cc1n3C)C=CC(C)(C)O2` [BENZO[B]ACRONYCINE] the value was 5.72.
Still for that read-out and setting: for `C=C1Oc2cc(O)c3c(=O)c4cc5ccccc5cc4n(C)c3c2C1(C)C` the value was 5.05.
In the assay on L1210, `Oc1cc(O)c2c(O)c3cc4ccccc4cc3nc2c1` showed a pIC50 of 5.22.
With `Cn1c2cc3ccccc3cc2c(=O)c2c(O)cc3c(c21)C=CC(C)(C)O3`, in the assay with L1210, the pIC50 is 4.75.
